ChEMBL document CHEMBL5316289, “Structure-Based Rational Design of Small α-Helical Peptides with Broad-Spectrum Activity against Multidrug-Resistant Pathogens” (J Med Chem, 2023)
Calls of active or inactive are those of the source. The calls are words filed in the database; no cut-off is given here. Where a SMILES comes first, the peptide text is derived from it. Bridges are numbered along the chain shown (N, C = ends). [ ]: non-standard residue; d: D form. The star is where a group is joined. X1 = CC[C@H](C)CCCCC(=O)*; Dab = NCC[C@H](N)C(=O)O

Columns and labels:
Staphylococcus aureus = experiment: Bactericidal activity against methicillin resistant Staphylococcus aureus ATCC BAA 1556 assessed as inhibition of bacterial growth at 4 times of MIC incubated for 3 hrs by Time kill assay; type: functional
Summary of the method: (§1)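 Aliquots taken every 30 min for 4 h and plated on agar for viable colony counts. Two independent experiments in triplicate.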

Lipid bilayer = experiment: Induction of membrane disruption in mammalian membrane mimic DOPC/cholesterol (10:1) large unilamellar vesicles assessed as induction of dye leakage at 50 ug/ml measured after 100 mins by calcein dye based analysis; type: cell membranes; conditions: dose 50.0 µg/ml
Summary of the method: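 LUVs loaded with calcein: DOPC/DOPG 7:3 w/w (bacterial mimic) or DOPC/cholesterol 10:1 w/w (mammalian mimic). Mixed 1:1 by volume with peptide at 5, 10, 20, 30 or 50 μg/mL. Fluorescence (ex 490/em 520 nm) read every 10 min for 100 min. Leakage expressed relative to 10% Triton X-100 lysis (100%), after subtracting liposome background. Triplicate.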

Cell membrane [1] = experiment: Disruption of cell membrane in methicillin resistant Staphylococcus aureus ATCC BAA 1556 assessed as increase in PI fluorescence intensity at MIC measured after 1 hrs by PI staining based flow cytometric analysis; type: subcellular
Summary of the method: (§2)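 Mid-log cells grown in Mueller Hinton broth, washed in 10 mM Tris pH 7.4, 10^7 CFU/mL, treated at MIC and 4× MIC for 1 h. Pelleted, washed, PI-stained for 15 min at 37 °C in the dark, then counted by flow cytometry for % PI-positive cells. PBS-treated cells as negative control, 10% Triton X-100 as positive control. Run in triplicate; two-tailed unpaired t-test.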

Cell membrane [2] = experiment: Disruption of cell membrane in methicillin resistant Staphylococcus aureus ATCC BAA 1556 assessed as increase in PI fluorescence intensity at 4 times of MIC measured after 1 hrs by PI staining based flow cytometric analysis; summary of the method: as §2
Cell membrane [3] = experiment: Disruption of cell membrane in Escherichia coli ATCC BAA-2452 assessed as increase in PI fluorescence intensity at 4 times of MIC measured after 1 hrs by PI staining based flow cytometric analysis; type: subcellular
Summary of the method: (§3)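 Mid-log E. coli ATCC BAA-2452 grown in Mueller Hinton broth, washed thrice and resuspended at 10^7 CFU/mL in 10 mM Tris pH 7.4. […] Controls: PBS (negative) and 10% Triton X-100 (positive). Triplicate; two-tailed unpaired t-test.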

Cell membrane [4] = experiment: Disruption of cell membrane in Escherichia coli ATCC BAA-2452 assessed as increase in PI fluorescence intensity at MIC measured after 1 hrs by PI staining based flow cytometric analysis; type: subcellular; summary of the method: as §3
Escherichia coli = experiment: Bactericidal activity against […] Escherichia coli ATCC BAA 2452 assessed as inhibition of bacterial growth at 4 times of MIC incubated for 2.5 hrs by Time kill assay; type: functional; summary of the method: as §1

Structure (SMILES) | inhibition (INH) (Staphylococcus aureus) [%] | Activity (Lipid bilayer) [%] | Activity (Cell membrane [1]) | Activity (Cell membrane [2]) | Activity (Cell membrane [3]) | Activity (Cell membrane [4]) | inhibition (INH) (Escherichia coli) [%]
CCCCCCCCCC(=O)N[C@@H](Cc1c[nH]c2ccccc12)C(=O)N[C@H](CC(N)=O)C(=O)N[C@@H](CC(=O)O)C(=O)N[C@@H]1C(=O)NCC(=O)N[C@@H](CCCN)C(=O)N[C@@H](CC(=O)O)C(=O)N[C@H](C)C(=O)N[C@@H](CC(=O)O)C(=O)NCC(=O)N[C@H](CO)C(=O)N[C@@H]([C@H](C)CC(=O)O)C(=O)N[C@@H](CC(=O)c2ccccc2N)C(=O)O[C@@H]1C | 100 | 7 | inactive | inactive | inactive | inactive | 
CC[C@H](C)CCCCC(=O)N[C@@H](CCN)C(=O)N[C@H](C(=O)N[C@@H](CCN)C(=O)N[C@H]1CCNC(=O)[C@H]([C@@H](C)O)NC(=O)[C@H](CCN)NC(=O)[C@H](CCN)NC(=O)[C@H](CC(C)C)NC(=O)[C@@H](Cc2ccccc2)NC(=O)[C@H](CCN)NC1=O)[C@@H](C)O (X1-[Dab]T[Dab][Dab][Dab][dF]L[Dab][Dab]T; lactam 4-C) |  |  |  |  |  |  | 100
